Measured values gathered from unrelated publications.
Compare with care: the assays were run in different laboratories. pEC50: −log10 of the molar value.
Effect on: cell growth or viability

SMILES	cell line	assay	setting	measurement	result
C=CC(=O)NC1CCN(c2ncc3ncnc(Nc4ccc(Oc5ccc6c(c5)ncn6C)c(C)c4)c3n2)CC1	MKN-7			pEC50	8.18
CNc1ncc2c(/C=C/C(=O)N3CCC(O)CC3)nn(CC3CCCC3)c2n1	OE33	resazurin	5 days	pEC50	< 4.52
CC(C)(C)c1cnc(CSc2cnc(NC(=O)C3CCN(CCCCCCCCSc4cccc5c4CN(C4CCC(=O)NC4=O)C5=O)CC3)s2)o1 (stereo not drawn)	HH	CCK-8	0.5 µM	viability	0%
CNc1ncc2c(/C=C/C(=O)N3CCC(OC)CC3)nn(CC(OC)OC)c2n1	OE33	resazurin	5 days	pEC50	< 4.52
O=C(Nc1ccc(Oc2nnc(-c3ccc(Cl)cc3)c3ccccc23)cc1)c1ccccc1	HepG2	MTT	2.5 µM, 24 h	viability	3.4%
CCOC(=O)c1nn(-c2cccc(Cl)c2)/c(=N/N=C(\C)c2ccc(NC(=O)c3ccccc3)cc2)s1	HepG2	MTT	0.625 µM	viability	3.18%
CC(=NNC(N)=S)c1ccc(Nc2nnc(-c3ccc(Cl)cc3)c3ccccc23)cc1	HepG2	MTT	2.5 µM	cell death	91.9%
CC(C)(C)c1cnc(CSc2cnc(NC(=O)C3CCN(C(=O)CCCSc4cccc5c4C(=O)N(C4CCC(=O)NC4=O)C5=O)CC3)s2)o1 (stereo not drawn)	HH	CCK-8	0.25 µM	viability	86.7%
CC(=NNC(=S)Nc1ccccc1)c1ccc(Nc2nnc(-c3ccc(Cl)cc3)c3ccccc23)cc1	HepG2	MTT	5 µM	cell death	95.1%
CC(C)(C)c1cnc(CSc2cnc(NC(=O)C3CCN(CCCCCCCCSc4cccc5c4C(=O)N(C4CCC(=O)NC4=O)C5=O)CC3)s2)o1 (stereo not drawn)	HH	CCK-8	0.25 µM	viability	0%
CNc1ncc2c(/C=C/C(=O)N3CCC(OC)CC3)nn(CC3CCCO3)c2n1 (stereo not drawn)	OE33	resazurin	5 days	pEC50	< 4.52
CC(=NNC(=O)c1ccncc1)c1ccc(Nc2nnc(-c3ccc(Cl)cc3)c3ccccc23)cc1	HepG2	MTT	0.156 µM	cell death	17.1%
CC(C)(C)c1cnc(CSc2cnc(NC(=O)C3CCN(C(=O)COCCOCCSc4cccc5c4C(=O)N(C4CCC(=O)NC4=O)C5=O)CC3)s2)o1 (stereo not drawn)	HH	CCK-8	1 µM	viability	7.67%
CCOC(Cn1nc(/C=C/C(=O)N2CCC(OC)CC2)c2cnc(NC)nc21)OCC	OE33	resazurin	5 days	pEC50	< 4.52
CCOC(=O)c1nn(-c2cccc(Cl)c2)/c(=N/N=C(\C)c2ccc(NC(=O)c3ccc(Cl)cc3)cc2)s1	HepG2	MTT	0.156 µM	viability	24.6%
CNc1ncc2c(/C=C/C(=O)N3CCC(OC)CC3)nn(Cc3ccccc3C(F)(F)F)c2n1	OE33	resazurin	5 days	pEC50	4.94
CC(=NNC(=O)c1ccccc1Br)c1ccc(Nc2nnc(-c3ccc(Cl)cc3)c3ccccc23)cc1	HepG2	MTT	0.625 µM, 24 h	viability	21.2%
CNc1ncc2c(/C=C/C(=O)N3CCCC(N(C)C)C3)nn(CC3CCCC3)c2n1 (stereo not drawn)	OE33	resazurin	5 days	pEC50	4.75
S=C(Nc1ccccc1)Nc1ccc(Oc2nnc(-c3ccc(Cl)cc3)c3ccccc23)cc1	HepG2	MTT	1.25 µM, 24 h	viability	57.1%
CC(C)(C)c1cnc(CSc2cnc(NC(=O)C3CCN(CCCCCCCSc4cccc5c4C(=O)N(C4CCC(=O)NC4=O)C5=O)CC3)s2)o1 (stereo not drawn)	HH	CCK-8	0.5 µM	viability	0%
Nc1ncnc2c1c(/C=C/C(=O)N1CCC(O)CC1)nn2CC1CCCC1	OE33	resazurin	5 days	pEC50	< 4.52
CC(=NNC(=O)c1cccnc1)c1ccc(Nc2nnc(-c3ccc(Cl)cc3)c3ccccc23)cc1	HepG2	MTT	2.5 µM, 24 h	viability	6.93%
CNc1ncc2c(/C=C/C(=O)N3CCC(c4ccccc4)CC3)nn(CC3CCCC3)c2n1	OE33	resazurin	5 days	pEC50	< 4.52
O=C(Nc1ccc(Oc2nnc(-c3ccc(Cl)cc3)c3ccccc23)cc1)c1cccc([N+](=O)[O-])c1	HepG2	MTT	10 µM	cell death	93.8%
